Assays:
[1] = target: T1, Acetylcholinesterase (Homo sapiens, UniProt P22303); assay: Inhibition of acetylcholinesterase (unknown origin) using acetylthiocholine iodide as substrate after 25 mins by Ellmann method
How it was run: (§1)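 Modified Ellman assay, triplicate. Compounds dissolved in Tween 80, diluted with water to five concentrations. Mix: enzyme […], substrate (acetylthiocholine iodide or butyrylthiocholine iodide) and test compound in phosphoric acid buffer, pH 8.0, 0.1 mol/L. Incubated 25 min at 30 °C, then terminated. IC50 reported as mean ± SD of three experiments.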

[2] = target: T1, Acetylcholinesterase; assay: Potency index, ratio of rivastigmine IC50 to compound IC50 for acetylcholinesterase (unknown origin)
[3] = Inhibition of carboxylesterase (unknown origin) using 4-nitrophenyl acetate as substrate by UV-Vis spectrophotometer; parameters: species or system Homo sapiens
How it was run: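 Read-out was 4-nitrophenol released by CaE hydrolysis of 1.0 mmol/L 4-nitrophenyl acetate, measured at 405 nm. Reactions ran in 100 mmol/L potassium phosphate buffer, pH 8.0, at 25 °C. CaE activity was taken as proportional to 4-nitrophenol concentration.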

[4] = target: T1, Acetylcholinesterase; assay: Noncompetitive inhibition of acetylcholinesterase (unknown origin) using acetylthiocholine iodide as substrate by Michaelis-Menten plot analysis
[5] = target: Cholinesterase (Homo sapiens, UniProt P06276); assay: Inhibition of butyrylcholinesterase (unknown origin) using butyrylthiocholine iodide as substrate after 25 mins by Ellmann method; how it was run: as §1
[6] = target: T1, Acetylcholinesterase; assay: Competitive inhibition of acetylcholinesterase (unknown origin) using acetylthiocholine iodide as substrate by Michaelis-Menten plot analysis
[7] = Octanol-water partition coefficient, log P of the compound at pH 7.4 by shake flask method; type: physicochemical
How it was run: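 Shake flask partition between octanol and PBS (pH 7.4). Mixture shaken at 37 °C overnight, then centrifuged at 2000 rpm for 20 min. Phases analysed by C18 HPLC with methanol-0.1% TEA (85:15, v/v) at 1.0 mL/min and 32 °C, detection at 322 nm. Run in triplicate, log P calculated.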

[8] = species on record: Homo sapiens; assay: Selectivity index, ratio of IC50 for butyrylcholinesterase (unknown origin) to IC50 for acetylcholinesterase (unknown origin)

T1 sequence (P22303 whole entry): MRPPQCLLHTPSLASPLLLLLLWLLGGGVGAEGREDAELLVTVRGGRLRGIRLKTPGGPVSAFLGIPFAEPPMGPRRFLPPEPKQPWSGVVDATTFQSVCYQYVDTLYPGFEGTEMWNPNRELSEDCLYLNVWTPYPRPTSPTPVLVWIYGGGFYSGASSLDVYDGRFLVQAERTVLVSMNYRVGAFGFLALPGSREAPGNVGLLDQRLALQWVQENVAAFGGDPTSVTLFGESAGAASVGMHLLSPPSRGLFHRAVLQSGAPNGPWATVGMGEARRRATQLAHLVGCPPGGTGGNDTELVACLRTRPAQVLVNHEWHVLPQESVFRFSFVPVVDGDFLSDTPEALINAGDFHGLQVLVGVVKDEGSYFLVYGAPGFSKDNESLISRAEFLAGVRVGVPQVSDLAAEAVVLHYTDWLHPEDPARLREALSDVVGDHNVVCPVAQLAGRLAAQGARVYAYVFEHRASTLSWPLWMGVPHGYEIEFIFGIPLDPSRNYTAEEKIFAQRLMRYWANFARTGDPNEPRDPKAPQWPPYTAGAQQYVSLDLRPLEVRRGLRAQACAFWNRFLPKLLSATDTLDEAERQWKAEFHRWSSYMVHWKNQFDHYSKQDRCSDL
Sequence of Cholinesterase (P06276 whole entry): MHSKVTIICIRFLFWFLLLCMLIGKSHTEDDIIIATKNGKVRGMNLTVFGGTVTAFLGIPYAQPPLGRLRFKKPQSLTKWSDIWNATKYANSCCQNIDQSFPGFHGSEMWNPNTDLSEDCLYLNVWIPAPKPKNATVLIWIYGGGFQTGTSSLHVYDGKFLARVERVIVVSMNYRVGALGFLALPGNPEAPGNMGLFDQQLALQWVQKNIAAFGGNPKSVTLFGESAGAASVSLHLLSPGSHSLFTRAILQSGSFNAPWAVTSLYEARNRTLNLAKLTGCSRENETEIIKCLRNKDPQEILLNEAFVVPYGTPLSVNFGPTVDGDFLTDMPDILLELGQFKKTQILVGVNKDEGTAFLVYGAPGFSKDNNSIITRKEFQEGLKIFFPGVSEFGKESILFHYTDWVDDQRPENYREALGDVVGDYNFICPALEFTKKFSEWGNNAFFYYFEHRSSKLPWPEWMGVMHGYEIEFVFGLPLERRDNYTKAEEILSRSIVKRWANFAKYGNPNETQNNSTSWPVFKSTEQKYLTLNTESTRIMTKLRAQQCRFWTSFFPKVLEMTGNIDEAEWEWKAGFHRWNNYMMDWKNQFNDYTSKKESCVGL

COc1cc(/C=C/C(=O)Nc2ccccc2)ccc1OCCCCCCN1CCCCC1
IC50 [1]: 710 nM | Ratio IC50 [2]: 15 | IC50 [3]: > 500 µM | Ki [4]: 920 nM | IC50 [5]: 13 µM | Ki [6]: 480 nM | logD [7]: 1.77 | Ratio IC50 [8]: 18.3

Reference: ChEMBL document CHEMBL3994591, “Novel ferulic amide derivatives with tertiary amine side chain as acetylcholinesterase and butyrylcholinesterase inhibitors: The influence of carbon spacer length, alkylamine and aromatic group” (Eur J Med Chem, 2017)
